Experiments:
Format in all cases: functional
Rattus norvegicus [1] = assay: Antiinflammatory activity was measured as the percentage inhibition of edema in carrageenan induced rat paw after peroral administration of 100 mg/kg of compound; conditions: route oral
How it was run: (§1)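 Female Wistar rats (120–150 g), 10 per dose, dosed orally with an aqueous suspension in 0.5% methocel (10 mL/kg) 1 h before 0.05 mL of 1% carrageenin in saline was injected into the right hind paw aponeurosis. Paw volume was read plethysmographically at injection and 4 h later. Inhibition is given relative to vehicle controls. Screening dose 200 mg/kg; 100 mg/kg was tested when inhibition exceeded 30%. Student's t test.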

Rattus norvegicus [2] = assay: Antiinflammatory activity measured as the percentage inhibition of edema in carrageenan induced rat paw after peroral administration of 200 mg/kg of compound; conditions: route oral; how it was run: as §1
Rattus norvegicus [3] = organism: Rattus norvegicus; assay: Compound was evaluated for its analgesic activity by Randall-Selitto test in comparison with that of Aspirine
How it was run: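 Randall–Selitto pain threshold, measured on the inflamed right hind paw of male Wistar rats (170–200 g), 10 per dose. Edema was induced with 0.1 mL of 20% yeast suspension in saline. Oral dosing in 0.5% methocel (10 mL/kg), highest dose one-fifth of LD50, then scaling down through 100, 50, 20, 10, 5 and 2 mg/kg. Threshold read before dosing, then hourly for 6 h. Potency expressed relative to aspirin = 1.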

Rattus norvegicus [4] = organism: Rattus norvegicus; assay: Compound was evaluated for its antipyretic activity by antipyresis effect in comparison with that of Aspirin.
How it was run: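 Male Sprague-Dawley rats (120–150 g), 6 per dose, starved 18 h and kept at 24 °C; rats above 38 °C were excluded. Fever was induced by subcutaneous 1 mL of filtered 5% peptone preincubated 48 h at 37 °C. Oral doses as in the analgesic test (top dose one-fifth of LD50, stepping down). Rectal thermocouple readings from 4 h after injection, then hourly for 4 h. Activity relative to aspirin = 1.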

Rattus norvegicus [5] = assay: Compound was evaluated for its antiinflammatory activity in the cotton pellet induced granuloma(CPG) in normal rats at the dose 200 mg/kg p.o.; conditions: route oral
How it was run: (§2)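 Male Wistar rats (150–180 g), 7 per group. Two sterile 50 mg cotton pellets were implanted subcutaneously in the interscapular region under ether. Oral dosing in 0.5% methocel (10 mL/kg) daily for 6 days, starting 6 h after surgery. Animals were killed 24 h after the last dose; pellets with granuloma were dried 24 h at 80 °C. Percent inhibition versus vehicle controls.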

Rattus norvegicus [6] = organism: Rattus norvegicus; assay: Compound was evaluated for its gastroulcerogenic effect with respect to treated and control groups. Treated and control groups are not statistically different when the index is <1; P<0.05.
Rattus norvegicus [7] = assay: (§3) Compound was evaluated for its antiinflammatory activity by adjuvant-induced polyarthritis test in rats at a dosage of 200 mg/kg administered orally; conditions: route oral
How it was run: (§4)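 Female Wistar rats (130–150 g), 8 per dose. Killed Mycobacterium butyricum (0.6 mg in 0.1 mL mineral oil) was injected into the right hind plantar aponeurosis. Oral dosing in 0.5% methocel, once daily, curative scheme from day 14 to day 27. Read-outs: percent change in hind-paw volume versus controls; Newbould 0–4 lesion scores for front paws, tail and ears; plasma inflammation units by nephelometric turbidity before and after 30 min at 56 °C on day 27.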

Rattus norvegicus [8] = assay: as §3; set-up: unit not given beside the values; conditions: route oral; how it was run: as §4
Rattus norvegicus [9] = assay: Compound was evaluated for its gastroulcerogenic effect in rats at a peroral dose of 200 mg/kg; conditions: route oral
Rattus norvegicus [10] = assay: (§5) Compound was evaluated for its antiinflammatory activity by adjuvant-induced polyarthritis test in rats at a dosage of 100 mg/kg administered orally; conditions: route oral; how it was run: as §4
Rattus norvegicus [11] = assay: Compound was evaluated for its antiinflammatory activity in the cotton pellet induced granuloma(CPG) in normal rats at the dose 100 mg/kg p.o.; conditions: route oral; how it was run: as §2
Rattus norvegicus [12] = assay: as §5; set-up: unit not given beside the values; conditions: route oral; how it was run: as §4
Rattus norvegicus [13] = assay: Compound was evaluated for its gastroulcerogenic effect in rats at a peroral dose of 200 mg/kg, P<0.05.; conditions: route oral

Structure (SMILES) | inhibition in vivo at 100 mg/kg (Rattus norvegicus [1]) | inhibition in vivo at 200 mg/kg (Rattus norvegicus [2]) | Activity (Rattus norvegicus [3]) | Activity (Rattus norvegicus [4]) | inhibition in vivo at 200 mg/kg (Rattus norvegicus [5]) | further results
COc1ccc(-c2nc3c4ccccc4ccc3n2C(C)CO)cc1 (stereo not drawn) | 31% | 35% |  |  |  | 
COc1ccc(-c2nc3c4ccccc4ccc3n2C)cc1C | 24% | 35% |  |  |  | 
Cn1c(-c2cccc(Cl)c2)nc2c3ccccc3ccc21 |  | 7% |  |  |  | 
Cn1c(-c2ccccc2)nc2c3ccccc3ccc21 | 37% | 42% | 0.9 | 9.1 | 24% | Ulcerogenic index (Rattus norvegicus [6]): 0.33
Cn1c(-c2ccncc2)nc2c3ccccc3ccc21 | 44% | 63% | 2.4 | 1.4 | 33% | Arthritis scores (Rattus norvegicus [7]): 10; Inflammation units (Rattus norvegicus [7]): 3; Mean volume of hind paws (Rattus norvegicus [8]): 20; Ulcerogenic index (Rattus norvegicus [9]): 0.31
COc1ccccc1-c1nc2c3ccccc3ccc2n1C |  | 0% |  |  |  | 
Cn1c(-c2cccs2)nc2c3ccccc3ccc21 | 31% | 40% | 1 | 0.9 | 31% | Arthritis scores (Rattus norvegicus [7]): 24; Inflammation units (Rattus norvegicus [7]): 18; Mean volume of hind paws (Rattus norvegicus [8]): 23; Ulcerogenic index (Rattus norvegicus [9]): 0.12
COc1cccc(-c2nc3c4ccccc4ccc3n2C)c1 |  | 21% |  |  |  | 
Cc1cc(-c2nc3c4ccccc4ccc3n2C)ccc1N(C)C | 64% | 69% | 2.8 | 10.5 |  | Arthritis scores (Rattus norvegicus [10]): 69; Inflammation units (Rattus norvegicus [10]): 84; inhibition in vivo at 100 mg/kg (Rattus norvegicus [11]): 38%; Ulcerogenic index (Rattus norvegicus [9]): 0.21; Mean volume of hind paws (Rattus norvegicus [12]): 42
C=C(C)n1c(-c2ccc(OC)cc2)nc2c3ccccc3ccc21 | 54% | 58% |  |  |  | Arthritis scores (Rattus norvegicus [10]): 70; Inflammation units (Rattus norvegicus [10]): 68; Mean volume of hind paws (Rattus norvegicus [12]): 38
Cn1c(-c2ccc(OCC(=O)O)cc2)nc2c3ccccc3ccc21 |  | 7% |  |  |  | 
CCOc1ccc(-c2nc3c4ccccc4ccc3n2C)cc1 | 37% | 45% | 0.3 | 2.2 | 40% | Arthritis scores (Rattus norvegicus [7]): 43; Inflammation units (Rattus norvegicus [7]): 60; Mean volume of hind paws (Rattus norvegicus [8]): 25; Ulcerogenic index (Rattus norvegicus [13]): 0.21
C=Cn1c(-c2ccc(OC)cc2)nc2c3ccccc3ccc21 | 48% | 58% | 1.1 | 6.9 | 31% | Arthritis scores (Rattus norvegicus [10]): 39; Inflammation units (Rattus norvegicus [10]): 61; Ulcerogenic index (Rattus norvegicus [9]): 0.3; Mean volume of hind paws (Rattus norvegicus [12]): 34
COc1ccc(-c2nc3c4ccccc4ccc3n2C2CC2)cc1 | 53% | 56% | 0.7 | 0.8 | 11% | Ulcerogenic index (Rattus norvegicus [9]): 0.29
Cc1cc(-c2nc3c4ccccc4ccc3n2C)cc(C)c1N(C)C |  | 14% |  |  |  | 
CCC(C)n1c(-c2ccc(OC)cc2)nc2c3ccccc3ccc21 (stereo not drawn) |  | 18% |  |  |  | 
CCn1c(-c2ccc(OC)cc2)nc2c3ccccc3ccc21 | 49% | 52% | 1.1 | 2.9 | 31% | Arthritis scores (Rattus norvegicus [7]): 21; Inflammation units (Rattus norvegicus [7]): 35; Mean volume of hind paws (Rattus norvegicus [8]): 21; Ulcerogenic index (Rattus norvegicus [13]): 0.09
COc1ccc(-c2nc3c4ccccc4ccc3n2CCO)cc1 |  | 11% |  |  |  | 
CCCCn1c(-c2ccc(OC)cc2)nc2c3ccccc3ccc21 |  | 25% |  |  |  | 
CNc1ccc(-c2nc3c4ccccc4ccc3n2C)cc1 | 47% | 59% |  |  |  | inhibition in vivo at 100 mg/kg (Rattus norvegicus [11]): 33%; Ulcerogenic index (Rattus norvegicus [13]): 0.16
CC(=O)Oc1ccc(-c2nc3c4ccccc4ccc3n2C)cc1 |  | 8% |  |  |  | 
